Experimental findings from ChEMBL document CHEMBL1155659, “Chemistry of sponges. 19. Novel bioactive metabolites from Hamigera tarangaensis” (J Nat Prod, 2000) are described below.

The source made the active and inactive calls. The calls are words filed in the database; no cut-off is given here.

In assay [1] the test system is P388. The assay is described as follows: Cytotoxicity against mouse P388 cells. The assay is classed as functional, cell-based.
Assay [2] relates to Bacillus subtilis. Briefly: Antibacterial activity against Bacillus subtilis at 96 ug. The assay is classed as functional. The settings on record: read-out: IZ.
Assay [3] relates to Escherichia coli. The assay is described as follows: Antibacterial activity against Escherichia coli. Format: functional, organism-based.
The test system of assay [4] is Enterovirus C. Briefly: Antiviral activity against Poliovirus. The assay is classed as functional. Summed up: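 Disk assay at 132 μg per disk, scored as percent virus inhibition, with cytotoxicity assessed across the whole well.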
The subject of assay [5] is Bacillus subtilis. The assay is described as follows: Antibacterial activity against Bacillus subtilis at 156 ug. The following applies: read-out: IZ. Format: functional.
Assay [6] relates to Bacillus subtilis. Briefly: Antibacterial activity against Bacillus subtilis at 150 ug. The following applies: read-out: IZ. Format: functional.
In assay [7] the test system is Herpesviridae sp. The assay is described as follows: Antiviral activity against Herpesvirus. Format: functional. Summed up:
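Disk-based antiviral test, sample loaded at 132 μg per disk onto herpes-virus-infected cell wells; read-out is percent virus inhibition, with cytotoxicity scored across the whole well.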

Assay [8] concerns Candida albicans. The assay is described as follows: Antifungal activity against Candida albicans. The assay is classed as functional, organism-based.
Assay [9] relates to Trichophyton mentagrophytes. Briefly: Antifungal activity against Trichophyton mentagrophytes. Format: functional, organism-based.
In assay [10] the test system is Bacillus subtilis. Briefly: Antibacterial activity against Bacillus subtilis. Format: functional, organism-based.

A word on the IC50: it is the concentration that inhibits the measured activity by half. Read a low IC50 as inhibition by little substance. In turn, `Cc1cc2c3c(c1Br)O[C@H](C)N=C3C(=O)C[C@]1(C)CC[C@H](C(C)C)[C@H]21` [HAMIGERAN D] returned an IC50 in [1] of 8 µM. In [2], the zone of inhibition at 96 µg/disc came out at 3 mm. Also, the result in assay [3], in [4], in assay [7] and in [8] was inactive. In addition, the zone of inhibition at 156 µg/disc in [5] came to 3 mm. Further, the zone of inhibition at 150 µg/disc in assay [6] amounted to 3 mm.
`Cc1cc2c(c(O)c1Br)C(=O)C(=O)[C@]1(C)CC[C@H](C(C)C)[C@H]21` [HAMIGERAN B]: the outcome in assay [3] and in assay [8] was inactive. Further, the “inhibition (INH)” value in assay [4] and in assay [7] was 100% throughout.
As for `COC(=O)[C@]1(O)C(=O)c2c(O)cc(C)cc2[C@H]2[C@@H](C(C)C)CC[C@]21C`, the outcome in assay [3], in assay [4], in assay [9], in assay [7] and in assay [8] was inactive.
Turning to `CC(=O)O[C@H]1C(=O)C(=O)c2c(cc(C)c(Br)c2O)[C@H]2[C@@H](C(C)C)CC[C@@]12C` [HAMIGERAN C], the IC50 in assay [1] is 16 µM. In addition, the zone of inhibition at 96 µg/disc in [2] is 3 mm. The outcome in assay [3], in assay [4], in assay [7] and in assay [8] was inactive. The zone of inhibition at 156 µg/disc in assay [5] is 3 mm. Also, the zone of inhibition at 150 µg/disc in [6] worked out at 3 mm.
`CCOC(=O)c1c([C@H]2[C@@H](C(C)C)CC[C@@]2(C)C(=O)OCC)cc(C)c(Br)c1OCC` [TRYETHYLHAMIGERAN E] registered an IC50 in [1] of 54.2 µM. Also, the outcome in assay [3], in [4], in assay [9], in [10], in assay [7] and in [8] was inactive.
Take `Cc1c(Br)c(O)c2c(c1Br)[C@H]1[C@@H](C(C)C)CC[C@@]1(C)C(=O)C2=O` [4-BROMOHAMIGERAN B]: in assay [1], inhibition was half-maximal at 13.9 µM (IC50). Moreover, the result in [3], in [4], in [9], in [7] and in assay [8] was inactive.
`COC(=O)[C@]1(O)C(=O)c2c(cc(C)c(Br)c2O)[C@H]2[C@@H](C(C)C)CC[C@]21C`: the result in assay [3], in [4], in [9], in [10], in [7] and in [8] was inactive.
With `Cc1cc([C@H]2[C@@H](C(C)C)CC[C@@]2(C)CC(=O)O)c2c(c1Br)O[C@H](C)NC2=O`, in [1], inhibition was half-maximal at 74.2 µM (IC50). In addition, the zone of inhibition at 96 µg/disc in assay [2] was found to be 3 mm. Besides, the outcome in [3], in assay [4], in assay [9], in assay [7] and in assay [8] was inactive. Moreover, the zone of inhibition at 156 µg/disc in assay [5] came to 3 mm. The zone of inhibition at 150 µg/disc in assay [6] came out at 3 mm.
